These results are taken from ChEMBL document CHEMBL1138269, “Antimicrobial lexitropsins containing amide, amidine, and alkene linking groups” (J Med Chem, 2007).

Each structure is given as a SMILES string. Converted amounts (≈) assume the structure as drawn.

Format in all cases: functional
Experiment [1] concerns Staphylococcus aureus. Description: Antibacterial activity against methicillin-resistant Staphylococcus aureus clinical isolate 3. In outline: (§1)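 Broth microdilution MIC against clinical S. aureus isolates (incl. MRSA), run per NCCLS guidelines in 96-well plates. Test sample dissolved in sterile water to a 200 µg mL-1 working concentration, then doubling dilutions in Mueller-Hinton broth. Incubated at 37 °C, growth read visually plus resazurin indicator. MIC reported in µg/mL.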

In experiment [2] the test system is Staphylococcus aureus. Description: Antibacterial activity against methicillin-resistant Staphylococcus aureus clinical isolate 4. In outline: as §1
For experiment [3], the system named is Mycolicibacterium fortuitum. Description: Antibacterial activity against Mycobacterium fortuitum NCTC 10394. Summed up: (§2)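 Broth microdilution in Mueller-Hinton broth. Samples were dissolved in sterile water to 200 µg mL-1 as the working solution and doubling dilutions were made across rows. Plates were incubated at 37 °C and inspected visually, with resazurin added as growth indicator. MIC reported in µg mL-1.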

Experiment [4] relates to Staphylococcus aureus. In words: Antibacterial activity against methicillin-resistant Staphylococcus aureus clinical isolate 2. In outline: as §1
Experiment [5] relates to Staphylococcus aureus. Description: Antibacterial activity against methicillin-resistant Staphylococcus aureus clinical isolate 5. In outline:
as §1

The next experiment concerns Aspergillus niger. Description: Antifungal activity against Aspergillus niger IMI 149007. In outline: (§3)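 Antifungal microdilution in Sabouraud broth. Test sample at 200 µg mL-1 working solution in sterile water was serially doubled down successive rows. Incubation was at 25 °C, followed by visual growth check and addition of resazurin indicator. Read-out is MIC in µg mL-1.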

The subject of experiment [6] is Staphylococcus aureus. Description: Antibacterial activity against methicillin-resistant Staphylococcus aureus clinical isolate 1. In outline: as §1
The next experiment deals with Enterococcus faecalis. Description: Antibacterial activity against Streptococcus faecalis NCTC 775. In outline: as §2
Experiment [7] relates to Staphylococcus aureus. Description: Antibacterial activity against methicillin-sensitive Staphylococcus aureus NCTC 6571. In outline: as §2
The test system of another experiment is Candida albicans. Description: Antifungal activity against Candida albicans NCPF 3179. The conditions noted are these: Candida albicans; read-out: MIC. Summed up:
as §3

Where [8] appears, read: Enterococcus faecalis, NCTC 775, read-out: MIC.
[9] abbreviates: Staphylococcus aureus, NCTC 6571, read-out: MIC.

As a reminder, the MIC is the lowest concentration that inhibits growth of the organism.

For `CSc1ccc(/C=C/c2ccc(C(=O)Nc3cc(C(=O)Nc4cc(C(=O)NCCN5CCOCC5)n(C)c4)n(C)c3)cn2)cc1`, the MIC against Staphylococcus aureus [1] is 2 µg/mL (≈ 3.19 µM); in the experiment with Staphylococcus aureus [2], 1 µg/mL (≈ 1.59 µM); in [3] it was over 50 µg/mL; in the experiment with Staphylococcus aureus [4] it was 4 µg/mL (≈ 6.37 µM); against Staphylococcus aureus [5] it was 0.5 µg/mL (≈ 0.796 µM); against Aspergillus niger it was over 50 µg/mL. For the same molecule, the MIC with Staphylococcus aureus [6] is 0.5 µg/mL (≈ 0.796 µM); in the experiment with Enterococcus faecalis (setting [8]), over 50 µg/mL; in the experiment on Staphylococcus aureus [7] (setting [9]), 6 µg/mL (≈ 9.56 µM); in the experiment on Candida albicans it was over 50 µg/mL.

`COc1cccc(/C=C/c2ccc(C(=O)Nc3cc(C(=O)Nc4cc(C(=O)NCCN5CCOCC5)n(C)c4)n(C)c3)cc2)c1`: the MIC was 4 µg/mL (≈ 6.55 µM) in the experiment on Staphylococcus aureus [1]; 4 µg/mL (≈ 6.55 µM) against Staphylococcus aureus [2]; over 50 µg/mL in experiment [3]; 4 µg/mL (≈ 6.55 µM) against Staphylococcus aureus [4]; 4 µg/mL (≈ 6.55 µM) in the experiment on Staphylococcus aureus [5]; over 50 µg/mL with Aspergillus niger. For the same molecule, the MIC against Staphylococcus aureus [6] is 2 µg/mL (≈ 3.27 µM); in the experiment on Enterococcus faecalis (setting [8]), 50 µg/mL (≈ 81.9 µM); in the experiment on Staphylococcus aureus [7] (setting [9]), 6 µg/mL (≈ 9.82 µM); in the experiment with Candida albicans, over 50 µg/mL.

In the case of `Cn1cc(NC(=O)c2cc(NC(=O)c3ccc(/C=C/c4nc5ccccc5o4)cc3)cn2C)cc1C(=O)NCCN1CCOCC1` (stereo in doubt; 79), the MIC in the experiment with Staphylococcus aureus [1] was 1 µg/mL (≈ 1.61 µM); against Staphylococcus aureus [2], 1 µg/mL (≈ 1.61 µM); in experiment [3], over 50 µg/mL; against Staphylococcus aureus [4], 16 µg/mL (≈ 25.7 µM); against Staphylococcus aureus [5], 1 µg/mL (≈ 1.61 µM); against Aspergillus niger, over 50 µg/mL. The MIC in the experiment with Staphylococcus aureus [6] was 1 µg/mL (≈ 1.61 µM); in the experiment with Enterococcus faecalis, 25 µg/mL (≈ 40.2 µM); in the experiment on Staphylococcus aureus [7], 13 µg/mL (≈ 20.9 µM); in the experiment with Candida albicans, over 50 µg/mL.

Regarding `CC(C)c1sc(NC(=O)c2cc(NC(=O)c3cc(NC=O)cn3C)cn2C)nc1C(=O)NCCN1CCOCC1`, the MIC was 64 µg/mL (≈ 112 µM) against Staphylococcus aureus [1]; 64 µg/mL (≈ 112 µM) in the experiment on Staphylococcus aureus [2]; over 50 µg/mL in experiment [3]; over 64 µg/mL in the experiment with Staphylococcus aureus [4]; 64 µg/mL (≈ 112 µM) in the experiment on Staphylococcus aureus [5]; over 50 µg/mL against Aspergillus niger. For the same molecule, the MIC is 32 µg/mL (≈ 56.1 µM) in the experiment with Staphylococcus aureus [6], 25 µg/mL (≈ 43.8 µM) in the experiment with Enterococcus faecalis (setting [8]), 13 µg/mL (≈ 22.8 µM) in the experiment with Staphylococcus aureus [7] (setting [9]) and over 50 µg/mL in the experiment with Candida albicans.

Regarding `CC(=N)Nc1cc(C(=O)Nc2cc(C(=O)Nc3cc(C(=O)NCCCN4CCOCC4)n(C)c3)n(C)c2)n(C)c1`, the MIC is over 64 µg/mL in the experiment with Staphylococcus aureus [1]; over 64 µg/mL with Staphylococcus aureus [2]; over 50 µg/mL in experiment [3]; over 64 µg/mL in the experiment on Staphylococcus aureus [4]; over 64 µg/mL in the experiment on Staphylococcus aureus [5]; over 50 µg/mL against Aspergillus niger. Besides, the MIC was over 64 µg/mL with Staphylococcus aureus [6], over 50 µg/mL in the experiment on Enterococcus faecalis (setting [8]), over 50 µg/mL with Staphylococcus aureus [7] (setting [9]) and over 50 µg/mL with Candida albicans.

Consider `COc1cccc(/C=C/c2ccc(C(=O)Nc3cc(C(=O)Nc4cc(C(=O)NCCCN(C)C)n(C)c4)n(C)c3)cc2)c1`, for which the MIC against Staphylococcus aureus [1] was 6.25 µg/mL (≈ 10.7 µM); in the experiment on Staphylococcus aureus [2], 6.25 µg/mL (≈ 10.7 µM); in experiment [3] it was over 50 µg/mL; against Staphylococcus aureus [4], 6.25 µg/mL (≈ 10.7 µM); in the experiment with Staphylococcus aureus [5], 6.25 µg/mL (≈ 10.7 µM); with Aspergillus niger it was 50 µg/mL (≈ 85.8 µM). The MIC was 6.25 µg/mL (≈ 10.7 µM) against Staphylococcus aureus [6], over 50 µg/mL in the experiment on Enterococcus faecalis (setting [8]), 6 µg/mL (≈ 10.3 µM) with Staphylococcus aureus [7] (setting [9]) and over 50 µg/mL in the experiment with Candida albicans.

`COc1cccc(/C=C/c2cc(C(=O)Nc3cc(C(=O)Nc4cc(C(=O)NCCCN(C)C)n(C)c4)n(C)c3)n(C)c2)c1`: the MIC against Staphylococcus aureus [1] is 32 µg/mL (≈ 54.6 µM); in the experiment on Staphylococcus aureus [2], 32 µg/mL (≈ 54.6 µM); in [3] it was over 50 µg/mL; against Staphylococcus aureus [4], 32 µg/mL (≈ 54.6 µM); in the experiment on Staphylococcus aureus [5], 32 µg/mL (≈ 54.6 µM); against Aspergillus niger, over 50 µg/mL. For the same molecule, the MIC in the experiment on Staphylococcus aureus [6] is 32 µg/mL (≈ 54.6 µM); in the experiment on Enterococcus faecalis (setting [8]), 25 µg/mL (≈ 42.7 µM); with Staphylococcus aureus [7] (setting [9]), over 50 µg/mL; in the experiment with Candida albicans, 50 µg/mL (≈ 85.4 µM).

`Cn1cccc1/C=C/c1ccc(C(=O)Nc2cc(C(=O)Nc3cc(C(=O)NCCN4CCOCC4)n(C)c3)n(C)c2)cc1`: the MIC against Staphylococcus aureus [1] is 16 µg/mL (≈ 27.4 µM); in the experiment on Staphylococcus aureus [2], 16 µg/mL (≈ 27.4 µM); in experiment [3], over 50 µg/mL; against Staphylococcus aureus [4], 16 µg/mL (≈ 27.4 µM); in the experiment on Staphylococcus aureus [5], 16 µg/mL (≈ 27.4 µM); with Aspergillus niger, over 50 µg/mL. The MIC against Staphylococcus aureus [6] is 4 µg/mL (≈ 6.85 µM); with Enterococcus faecalis (setting [8]), 13 µg/mL (≈ 22.3 µM); in the experiment with Staphylococcus aureus [7] (setting [9]) it was 3 µg/mL (≈ 5.14 µM); in the experiment with Candida albicans it was over 50 µg/mL.

Turning to `COc1cccc(/C=C/c2ccc(C(=O)Nc3cc(C(=O)Nc4nc(C(=O)NCCCN(C)C)c(CCC(C)C)s4)n(C)c3)cc2)c1`, the MIC was 8 µg/mL (≈ 12.2 µM) in the experiment with Staphylococcus aureus [1]; 8 µg/mL (≈ 12.2 µM) in the experiment with Staphylococcus aureus [2]; over 50 µg/mL in experiment [3]; 8 µg/mL (≈ 12.2 µM) with Staphylococcus aureus [4]; 8 µg/mL (≈ 12.2 µM) in the experiment with Staphylococcus aureus [5]; over 50 µg/mL with Aspergillus niger. In addition, the MIC was 8 µg/mL (≈ 12.2 µM) in the experiment with Staphylococcus aureus [6], over 50 µg/mL with Enterococcus faecalis (setting [8]), over 50 µg/mL with Staphylococcus aureus [7] (setting [9]) and over 50 µg/mL in the experiment on Candida albicans.

Turning to `CN(C)CCCNC(=O)c1cc(NC(=O)c2cc(NC(=O)c3ccc(/C=C/c4ccncc4)cc3)cn2C)cn1C`, the minimal inhibitory concentration (MIC) in the experiment with Staphylococcus aureus [1] was 64 µg/mL (≈ 116 µM); with Staphylococcus aureus [2], over 64 µg/mL; in experiment [3], over 50 µg/mL; against Staphylococcus aureus [4], 32 µg/mL (≈ 57.8 µM); against Staphylococcus aureus [5], over 64 µg/mL; with Aspergillus niger, over 50 µg/mL. Moreover, the minimal inhibitory concentration (MIC) is 16 µg/mL (≈ 28.9 µM) against Staphylococcus aureus [6], 25 µg/mL (≈ 45.2 µM) with Enterococcus faecalis (setting [8]), 50 µg/mL (≈ 90.3 µM) in the experiment with Staphylococcus aureus [7] (setting [9]) and over 50 µg/mL in the experiment on Candida albicans.

As for `CC(C)CCc1sc(NC(=O)c2cc(NC(=O)c3cc(/C=C/c4ccc([N+](=O)[O-])cc4)cn3C)cn2C)nc1C(=O)NCCCN(C)C`, the MIC against Staphylococcus aureus [1] is over 64 µg/mL; in the experiment with Staphylococcus aureus [2], over 64 µg/mL; in experiment [3], over 50 µg/mL; in the experiment on Staphylococcus aureus [4], over 64 µg/mL; in the experiment with Staphylococcus aureus [5], over 64 µg/mL; in the experiment with Aspergillus niger, over 50 µg/mL. Moreover, the MIC is over 64 µg/mL in the experiment with Staphylococcus aureus [6], over 50 µg/mL with Enterococcus faecalis (setting [8]), over 50 µg/mL with Staphylococcus aureus [7] (setting [9]) and over 50 µg/mL with Candida albicans.

For the molecule `CC(C)CCn1cc(NC(=O)c2cc(NC(=O)c3cccc(Cl)c3)cn2C)cc1C(=O)Nc1cc(C(=O)NCCCN(C)C)n(C)c1`, the minimum inhibitory concentration (MIC) against Staphylococcus aureus [1] was 16 µg/mL (≈ 24.1 µM); with Staphylococcus aureus [2], 16 µg/mL (≈ 24.1 µM); in experiment [3], over 50 µg/mL; against Staphylococcus aureus [4], 16 µg/mL (≈ 24.1 µM); in the experiment on Staphylococcus aureus [5] it was 16 µg/mL (≈ 24.1 µM); in the experiment with Aspergillus niger, over 50 µg/mL. Further, the MIC against Staphylococcus aureus [6] is 16 µg/mL (≈ 24.1 µM); in the experiment on Enterococcus faecalis (setting [8]), 6 µg/mL (≈ 9.05 µM); in the experiment on Staphylococcus aureus [7] (setting [9]) it was 13 µg/mL (≈ 19.6 µM); with Candida albicans it was over 50 µg/mL.

Turning to `COc1cccc(C(=N)Nc2cc(C(=O)Nc3cc(C(=O)Nc4cc(C(=O)NCCCN5CCOCC5)n(C)c4)n(C)c3)n(C)c2)c1`, the MIC against Staphylococcus aureus [1] was over 64 µg/mL; with Staphylococcus aureus [2], over 64 µg/mL; in experiment [3], over 50 µg/mL; against Staphylococcus aureus [4], over 64 µg/mL; in the experiment with Staphylococcus aureus [5], over 64 µg/mL; against Aspergillus niger, over 50 µg/mL. Further, the MIC in the experiment on Staphylococcus aureus [6] is over 64 µg/mL; in the experiment with Enterococcus faecalis (setting [8]) it was over 50 µg/mL; in the experiment with Staphylococcus aureus [7] (setting [9]) it was over 50 µg/mL; with Candida albicans it was over 50 µg/mL.

Turning to `COc1cccc(C(=O)Nc2cc(C(=O)Nc3cc(C(=O)Nc4nc(C(=O)NCCCN(C)C)c(C(C)C)s4)n(C)c3)n(C)c2)c1`, the MIC with Staphylococcus aureus [1] was 32 µg/mL (≈ 49.3 µM); in the experiment on Staphylococcus aureus [2] it was 32 µg/mL (≈ 49.3 µM); in experiment [3], over 50 µg/mL; in the experiment on Staphylococcus aureus [4], 32 µg/mL (≈ 49.3 µM); in the experiment with Staphylococcus aureus [5] it was 32 µg/mL (≈ 49.3 µM); against Aspergillus niger it was over 50 µg/mL. Also, the MIC in the experiment on Staphylococcus aureus [6] is 16 µg/mL (≈ 24.7 µM); with Enterococcus faecalis (setting [8]), 25 µg/mL (≈ 38.5 µM); in the experiment with Staphylococcus aureus [7] (setting [9]) it was 25 µg/mL (≈ 38.5 µM); in the experiment on Candida albicans, over 50 µg/mL.
